Structures are written as SMILES. Calls of active or inactive are those of the source. The calls are words filed in the database; no cut-off is given here.

Experiment [1] relates to B16. Briefly: Cytotoxicity against mouse B16 cells […] by MTT assay. The experiment is classed as functional, cell-based. (Tetrazolium dyes change colour on reduction, which living cells bring about.)
Experiment [2] deals with A549. Nature of the experiment: Induction of cell cycle arrest in human A549 cells assessed as S phase cells at 1 uM by FACS analysis (reference value: 3.69%). Type of experiment: functional. Background: A flow cytometer gives signals particle by particle.
Experiment [3] deals with A549. Nature of the experiment: Induction of cell cycle arrest in human A549 cells assessed as G2/M phase cells at 1 uM by FACS analysis (reference value: 9.89%). Type of experiment: functional.
Experiment [4] concerns A549. Briefly: Induction of cell cycle arrest in human A549 cells assessed as G1 phase cells at 1 uM by FACS analysis (reference value: 85.33%). Type of experiment: functional.
Experiment [5] has as its system ACHN. Nature of the experiment: Cytotoxicity against human ACHN cells […] by MTT assay. Type of experiment: functional, cell-based.
Experiment [6] concerns A549. Briefly: Induction of cell cycle arrest in human A549 cells assessed as sub G1 phase cells at 1 uM by FACS analysis (reference value: 1.08%). Type of experiment: functional.
Experiment [7] concerns HeLa. Nature of the experiment: Cytotoxicity against human HeLa cells […] by MTT assay. The experiment is classed as functional, cell-based.
For experiment [8], the system named is A549. Briefly: Cytotoxicity against human A549 cells […] by MTT assay. The experiment is classed as functional, cell-based.
Experiment [9] concerns HT-29. Nature of the experiment: Cytotoxicity against human HT-29 cells after 72 hrs by MTT assay. Particulars: HT-29, 72 h. Type of experiment: functional, cell-based.
Experiment [10] relates to A549. Nature of the experiment: Induction of apoptosis in human A549 cells assessed as nuclear fragmentation at 1 uM after 24 hrs by Hoechst staining method. Type of experiment: functional, cell-based. The procedure, abridged: (§1)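 Cells were seeded at 10,000 per coverslip and grown 24 h, then treated 24 h. Vehicle control was 0.001% DMSO; etoposide was the standard. Hoechst at […] with 4% paraformaldehyde was added for 30 min at 37 °C. Random fields were imaged by fluorescence microscopy and apoptotic cells scored manually by cytoplasmic condensation, apoptotic bodies, nuclear fragmentation and relative fluorescence.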

Experiment [11] relates to A549. Nature of the experiment: Induction of cell cycle arrest in human A549 cells assessed as G2/M phase cells at 3 uM by FACS analysis (reference value: 9.89%). Type of experiment: functional.
The test system of experiment [12] is A549. Briefly: Induction of apoptosis in human A549 cells assessed as apoptotic bodies at 3 uM after 24 hrs by Hoechst staining method. The experiment is classed as functional, cell-based. The procedure, abridged: as §1
For experiment [13], the system named is A549. Briefly: Induction of cell cycle arrest in human A549 cells assessed as G1 phase cells at 3 uM by FACS analysis (reference value: 85.33%). The experiment is classed as functional.
Experiment [14] relates to A549. Nature of the experiment: Induction of apoptosis in human A549 cells assessed as nuclear fragmentation at 3 uM after 24 hrs by Hoechst staining method. Type of experiment: functional, cell-based. The gist of the method:
as §1

Experiment [15] concerns A549. Briefly: Induction of apoptosis in human A549 cells assessed as increase in caspase3 activity at 3 uM after 48 hrs relative to control. Type of experiment: functional. The gist of the method:
(§2)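 A-549 cells were seeded at 2.5 × 10^6/well and treated 48 h alongside etoposide, then scraped and lysed on ice. Supernatant was mixed with 2X assay buffer and Ac-DEVD-AFC substrate for 1 h. Fluorescence (ex 400, em 505 nm) was read every 5 min, normalized to Bradford protein and expressed as fold over control. Two experiments, each in triplicate.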

Experiment [16] concerns A549. Nature of the experiment: Induction of apoptosis in human A549 cells assessed as increase in fluorescence at 3 uM after 24 hrs by Hoechst staining method relative to control. Type of experiment: functional, cell-based. The gist of the method: as §1
Experiment [17] has as its system A549. Briefly: Induction of apoptosis in human A549 cells assessed as cytoplasmic condensation at 3 uM after 24 hrs by Hoechst staining method. The experiment is classed as functional, cell-based. The gist of the method:
as §1

Experiment [18] has as its system A549. Briefly: Induction of apoptosis in human A549 cells assessed as apoptotic bodies at 1 uM after 24 hrs by Hoechst staining method. Type of experiment: functional, cell-based. The procedure, abridged: as §1
For experiment [19], the system named is A549. Nature of the experiment: Induction of cell cycle arrest in human A549 cells assessed as sub G1 phase cells at 3 uM by FACS analysis (reference value: 1.08%). The experiment is classed as functional.
Experiment [20] deals with A549. Nature of the experiment: Induction of apoptosis in human A549 cells assessed as increase in caspase3 activity at 1 uM after 48 hrs relative to control. The experiment is classed as functional. The procedure, abridged:
as §2

In experiment [21] the test system is A549. Briefly: Induction of cell cycle arrest in human A549 cells assessed as S phase cells at 3 uM by FACS analysis (reference value: 3.69%). The experiment is classed as functional.
The test system of experiment [22] is A549. Briefly: Induction of apoptosis in human A549 cells assessed as DNA fragmentation at 3 uM after 48 hrs by agarose gel electrophoretic analysis. Type of experiment: functional, cell-based. The gist of the method: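 Cells were seeded at 1 × 10^6/well and grown 48 h, then treated 48 h. Cells were pelleted and lysed. Lysate was given SDS and RNase-A at 56 °C for 2 h, then proteinase K at 37 °C for 2 h. DNA was precipitated with ammonium acetate and cold ethanol, washed with 80% ethanol and dissolved in TE. Laddering was read on 2% agarose gel in TE; 50 bp marker.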

The test system of experiment [23] is A549. Briefly: Induction of apoptosis in human A549 cells assessed as cytoplasmic condensation at 1 uM after 24 hrs by Hoechst staining method. Type of experiment: functional, cell-based. The gist of the method: as §1
For experiment [24], the system named is A549. Nature of the experiment: Induction of apoptosis in human A549 cells assessed as increase in fluorescence at 1 uM after 24 hrs by Hoechst staining method relative to control. Type of experiment: functional, cell-based. The gist of the method:
as §1

Usually IC50 stands for the midpoint of a concentration-inhibition curve. Take `COc1cc([C@@H]2c3cc4c(cc3[C@H](O)[C@H]3COC(=O)[C@H]23)OCO4)cc(OC)c1OC` [PODOFILOX]: the half-inhibitory concentration (IC50) in experiment [1] was found to be 2500 nM; in experiment [5] it was 2300 nM; in [7], 2800 nM; in experiment [8] it was 3600 nM; in [9], 1020 nM. For the same compound, the Activity was 3.67% in experiment [2], 16.24% in [3], 78.31% in experiment [4] and 1.83% in [6].
As to `COc1cc([C@@H]2c3cc4c(cc3[C@@H](NC(=O)c3cc(-c5ccc(Cl)c(Cl)c5)[nH]n3)[C@H]3COC(=O)[C@H]23)OCO4)cc(OC)c1OC`, the outcome in experiment [10], in experiment [12], in experiment [14], in experiment [16], in experiment [17] and in [18] was Active. In addition, the outcome in [22], in experiment [23] and in experiment [24] was Active. The Activity in experiment [11] is 61.28%; in experiment [13], 27.71%; in experiment [2] it was 2.27%; in experiment [19] it was 2.05%; in experiment [3], 27.68%; in experiment [4] it was 63.35%. The values for the Activity in [6] and in experiment [21] were 6.77% and 8.96%, respectively. The IC50 in [1] is 9500 nM; in experiment [5], 15900 nM; in experiment [7], 9300 nM; in experiment [8], 2100 nM; in experiment [9], 7100 nM. The figures for the “fold change (FC)” value in [15] and in experiment [20] were 6 and 4, respectively.
As for `COc1cc([C@@H]2c3cc4c(cc3[C@@H](O[C@@H]3O[C@@H]5CO[C@@H](C)O[C@H]5[C@H](O)[C@H]3O)[C@H]3COC(=O)[C@H]23)OCO4)cc(OC)c1O` [ETOPOSIDE], the Activity in experiment [11] turned out to be 57.86%; in experiment [13], 31.49%; in experiment [2], 4.1%; in experiment [19], 8.3%; in experiment [3], 32.33%; in [4] it was 62.32%. Also, the Activity is recorded as 1.25% in experiment [6] and 2.42% in experiment [21]. Further, the result in experiment [12], in experiment [14], in experiment [16], in experiment [17] and in [22] was Active. In addition, the half-inhibitory concentration (IC50) in experiment [1] came out at 1390 nM; in experiment [7], 1520 nM; in experiment [8], 2800 nM. Besides, the “fold change (FC)” value in [15] was determined as 6.
